Reference: the RNAGym collection of RNA variant scans (doi:10.1126/science.aae0568)
Fewer inactive variants are shown than the library holds.

B1: tRNA (parent)
chain: GUUCCGUUGGCGUAAUGGUAACGCGUCUCCCUCCUAAGGAGAAGACUGCGGGUUCGAGUCCCGUACGGAACG

Variants of: B1
Experiment: yeast fitness relative to wild type (ratio to wild type); higher = fitter; tRNA-Arg(CCU), competitive growth, 37 C, YPD
Outline: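 Genotype frequency changes were the basis for Darwinian fitness relative to wild type. The frequencies came from 100-nucleotide paired-end sequencing of gene amplicons from the start population and each end population of pooled yeast strains with tRNA-Arg(CCU) gene variants at the native locus. Competition ran in YPD at 37°C for 24 hours in six replicates, genotypes needed ≥ 100 starting reads, and estimates < 0.5 were set to 0.5.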

Row | Variant | yeast fitness
1 | G9C A40U G41A | ≤ 0.5
2 | G9C A42C C49G U53A | ≤ 0.5
3 | G9C A43G | 0.706
4 | G9C A45C A65C | ≤ 0.5
5 | G9C A65C | 0.67
6 | G9C C11A A40C A70U | 0.704
7 | G9C C11A U47G A69C | 0.601
8 | G9C C11U G18C C31A A57G | ≤ 0.5
9 | G9C C22A C34A A70G | ≤ 0.5
10 | G9C C22G C33G G63C | ≤ 0.5
11 | G9C C22G G50A | ≤ 0.5
12 | G9C C22U U26C G58C G68U | ≤ 0.5
13 | G9C C24A A45G C46G | 0.597
14 | G9C C24A C34A C46G | ≤ 0.5
15 | G9C C24G C27U U47G U53A | ≤ 0.5
16 | G9C C24G C49U A65C | ≤ 0.5
17 | G9C C24U G48C G51A | ≤ 0.5
18 | G9C C24U U26G A42U G52U | ≤ 0.5
19 | G9C C24U U26G C62G A70U | ≤ 0.5
20 | G9C C27A C33A G63A A70G | ≤ 0.5
21 | G9C C27G C46G A65G | ≤ 0.5
22 | G9C C27G G44A A57G | 0.691
23 | G9C C27U A36G A42U | 0.76
24 | G9C C27U C34G C60A | ≤ 0.5

Row | Variant | yeast fitness
25 | G9C C27U G58C | 0.639
26 | G9C C27U U47C C55U C62G A69U | ≤ 0.5
27 | G9C C27U U47G G50A | ≤ 0.5
28 | G9C C29A | 0.601
29 | G9C C29U A70C | ≤ 0.5
30 | G9C C29U C49A C61U | ≤ 0.5
31 | G9C C30G A37U U47A | ≤ 0.5
32 | G9C C30G A57U C60G | 0.533
33 | G9C C33U | 0.536
34 | G9C C46G | 0.735
35 | G9C C46U G63A | 0.69
36 | G9C C55G C66A | ≤ 0.5
37 | G9C C61A | 0.531
38 | G9C C62A | 0.576
39 | G9C C62G | 0.608
40 | G9C G10A G12C G25C G52C | ≤ 0.5
41 | G9C G10C A36U | ≤ 0.5
42 | G9C G10C A36U G44A C46G | 0.563
43 | G9C G10C C29G C46A C66U | ≤ 0.5
44 | G9C G10C C66U | ≤ 0.5
45 | G9C G10C U47A G68C | ≤ 0.5
46 | G9C G12A A57C | 0.541
47 | G9C G12A U35G | ≤ 0.5
48 | G9C G12C C24U C34U C49G | 0.658

Row | Variant | yeast fitness
49 | G9C G12C C31A A40U | ≤ 0.5
50 | G9C G12C C33U U35A | ≤ 0.5
51 | G9C G17C C27G U35A C49A A69U | 0.536
52 | G9C G23A | 0.544
53 | G9C G25C C66U A70C | 0.55
54 | G9C G38A | 0.624
55 | G9C G39C A45C | ≤ 0.5
56 | G9C G44A C60G | ≤ 0.5
57 | G9C G44C | 0.65
58 | G9C G48C | 0.695
59 | G9C G50C U53G G67C | 0.68
60 | G9C G56C | 0.514
61 | G9C G63A | 0.72
62 | G9C U13A G25A A40C A57C C61G G67A | ≤ 0.5
63 | G9C U13A G25A A40C A57C G58A C61A G67A | ≤ 0.5
64 | G9C U13A U59A | 0.718
65 | G9C U13C C27A U54A C60U | ≤ 0.5
66 | G9C U16A C24U C30U C62U | ≤ 0.5
67 | G9C U16C A69C | 0.562
68 | G9C U16C C30A G41C A45C C46G | ≤ 0.5
69 | G9C U16G A20G | 0.803
70 | G9C U16G C29G A40G | ≤ 0.5
71 | G9C U16G C31A C60A | ≤ 0.5
72 | G9C U19C C31A | ≤ 0.5

Row | Variant | yeast fitness
73 | G9C U19C G48A U64C | 0.609
74 | G9C U28A A40C U59C | ≤ 0.5
75 | G9C U28C A42U | 0.647
76 | G9C U28G A65C | 0.582
77 | G9C U32G C33G G50A U53G | ≤ 0.5
78 | G9C U47G C49A A69U | ≤ 0.5
79 | G9C U53A C66U | ≤ 0.5
80 | G9C U53C | 0.59
81 | G9C U54C U59C A69G | ≤ 0.5
82 | G9C U54G | 0.605
83 | G9C U59A | 0.737
84 | G9U A70C | 1.13
85 | G9U C11A C24G C30G | ≤ 0.5
86 | G9U C11G U32G G56A | ≤ 0.5
87 | G9U C22U | 0.715
88 | G9U C24G C55U | 0.668
89 | G9U C31U A36C U53C | ≤ 0.5
90 | G9U G18A C46A C49G | 0.552
91 | G10A A14C G17A C22G C24G C30A | 0.775
92 | G10A A14G U26C A36U G52A | ≤ 0.5
93 | G10A A14U | ≤ 0.5
94 | G10A A14U C30U C34A | ≤ 0.5
95 | G10A A14U C31A C46A A65U | ≤ 0.5
96 | G10A A15C A37C C62A | 0.636

Row | Variant | yeast fitness
97 | G10A A15C A70U | ≤ 0.5
98 | G10A A15C G25A C66U | 0.543
99 | G10A A15G | 0.782
100 | G10A A15G C27U A42C G50C | ≤ 0.5
101 | G10A A15U A36G U47G A65U | ≤ 0.5
102 | G10A A15U A36U | ≤ 0.5
103 | G10A A15U G51A A65U | 0.603
104 | G10A A20C C61A C62U G63U C66A | 0.646
105 | G10A A20C G38A G41A U47A | ≤ 0.5
106 | G10A A20G U35G A37G | ≤ 0.5
107 | G10A A20U C31G C62U | ≤ 0.5
108 | G10A A21C A40G U59C | ≤ 0.5
109 | G10A A21C C24A C66A | ≤ 0.5
110 | G10A A21C C24A G63A A65C | ≤ 0.5
111 | G10A A21C C34U | ≤ 0.5
112 | G10A A21U C31G | ≤ 0.5
113 | G10A A21U C33A G68C | 0.607
114 | G10A A36C | ≤ 0.5
115 | G10A A36C A70G | ≤ 0.5
116 | G10A A36C C62G | ≤ 0.5
117 | G10A A36G | 0.664
118 | G10A A36U A37G | ≤ 0.5
119 | G10A A40U G52C C62A A65C A70U | 0.655
120 | G10A A42C A43C A70U | ≤ 0.5

Row | Variant | yeast fitness
121 | G10A A42C A43C C66A | ≤ 0.5
122 | G10A A42G | 0.656
123 | G10A A43U C60U | ≤ 0.5
124 | G10A A45G | 0.839
125 | G10A A45G C55A | ≤ 0.5
126 | G10A A57G G68C | ≤ 0.5
127 | G10A C11A C29A | 0.627
128 | G10A C11A C29A A45C A69U | ≤ 0.5
129 | G10A C11A C29A A69U | 0.538
130 | G10A C11A G38A G52C C61A | ≤ 0.5
131 | G10A C11A G67C | ≤ 0.5
132 | G10A C11G A20G C55G | ≤ 0.5
133 | G10A C11G A69C A70G | ≤ 0.5
134 | G10A C11U A20G A40G C55G | ≤ 0.5
135 | G10A C22A C46A | ≤ 0.5
136 | G10A C22G C62U | ≤ 0.5
137 | G10A C22G G25C | ≤ 0.5
138 | G10A C24A A43C C61U | ≤ 0.5
139 | G10A C24A C30A C31G A43U | ≤ 0.5
140 | G10A C24G C33G A45U G68C | ≤ 0.5
141 | G10A C24G G56A | ≤ 0.5
142 | G10A C27G U28G C34U C46G | 0.576
143 | G10A C27G U28G C34U C46G G67A | ≤ 0.5
144 | G10A C27U A40C U47A G48C | 0.585

Row | Variant | yeast fitness
145 | G10A C27U C33U A43U U54C G68C | ≤ 0.5
146 | G10A C27U C34G A37U G41C G48A | 0.573
147 | G10A C27U G56A C60U | 0.556
148 | G10A C27U G67C | 0.627
149 | G10A C29A A42U U64C | 0.529
150 | G10A C29A C34G A43C C60G | 0.663
151 | G10A C29G C33U G50A | 0.535
152 | G10A C29U A57C | ≤ 0.5
153 | G10A C29U C30G C34A U53C | ≤ 0.5
154 | G10A C30A C31G | ≤ 0.5
155 | G10A C30G A65G | ≤ 0.5
156 | G10A C30U C34U A42U A57G | ≤ 0.5
157 | G10A C31A C61U | ≤ 0.5
158 | G10A C31U G38C G63A A65G G68C A69G | ≤ 0.5
159 | G10A C33G A70U | ≤ 0.5
160 | G10A C33U | 0.592
161 | G10A C33U G44C A45G G58A | ≤ 0.5
162 | G10A C34G A69U | ≤ 0.5
163 | G10A C34G U64A | ≤ 0.5
164 | G10A C34U | ≤ 0.5
165 | G10A C34U G39C | ≤ 0.5
166 | G10A C34U G44A | ≤ 0.5
167 | G10A C49A | 0.521
